In ChEMBL document CHEMBL1140286, “Synthesis, in vitro characterization, and radiolabeling of N,N-dimethyl-2-(2'-amino-4'-substituted-phenylthio)benzylamines: potential candidates as selective serotonin transporter radioligands” (J Med Chem, 2005):

What was measured:
Format in all cases: cell-based
[1] = target: Sodium-dependent noradrenaline transporter (Homo sapiens, UniProt P23975); assay: In vitro inhibition of [3H]nisoxetine binding to norepinephrine transporter expressed in human kidney cells
Sequence of Sodium-dependent noradrenaline transporter (P23975 whole entry): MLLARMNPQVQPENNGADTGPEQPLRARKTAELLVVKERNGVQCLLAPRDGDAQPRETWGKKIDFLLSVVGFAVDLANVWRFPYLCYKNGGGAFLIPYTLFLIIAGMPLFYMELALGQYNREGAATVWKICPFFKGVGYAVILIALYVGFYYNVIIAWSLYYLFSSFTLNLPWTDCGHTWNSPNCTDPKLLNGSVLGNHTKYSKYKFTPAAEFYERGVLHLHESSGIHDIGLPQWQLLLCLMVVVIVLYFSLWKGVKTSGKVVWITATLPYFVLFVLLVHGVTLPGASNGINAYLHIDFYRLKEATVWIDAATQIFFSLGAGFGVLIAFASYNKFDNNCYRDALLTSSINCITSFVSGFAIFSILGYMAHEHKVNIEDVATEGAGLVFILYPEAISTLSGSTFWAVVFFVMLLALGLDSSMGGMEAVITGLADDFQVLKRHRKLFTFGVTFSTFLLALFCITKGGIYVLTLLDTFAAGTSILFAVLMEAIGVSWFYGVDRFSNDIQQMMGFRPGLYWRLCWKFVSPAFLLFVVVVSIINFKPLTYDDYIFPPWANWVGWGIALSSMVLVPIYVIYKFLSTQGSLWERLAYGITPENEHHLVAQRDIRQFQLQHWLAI
Summary of the method: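 HEK-293 membranes stably expressing hNET (30-70 µg protein) incubated 4 h at 4 °C with [3H]nisoxetine in 53 mM Tris, 320 mM NaCl, 5.3 mM KCl, pH 7.4. Competitor dissolved in 1:1 ethanol/5 mM HCl, 12 concentrations from 10^-13 to 10^-5 M, triplicate. Cold-buffer termination, vacuum filtration on GF/B; Ki calculated from competition curves.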

[2] = target: Sodium-dependent dopamine transporter (Homo sapiens, UniProt Q01959); assay: In vitro inhibition of [3H]WIN-35428 binding to human dopamine transporter expressed in canine kidney cells
Sequence of Sodium-dependent dopamine transporter (Q01959 whole entry): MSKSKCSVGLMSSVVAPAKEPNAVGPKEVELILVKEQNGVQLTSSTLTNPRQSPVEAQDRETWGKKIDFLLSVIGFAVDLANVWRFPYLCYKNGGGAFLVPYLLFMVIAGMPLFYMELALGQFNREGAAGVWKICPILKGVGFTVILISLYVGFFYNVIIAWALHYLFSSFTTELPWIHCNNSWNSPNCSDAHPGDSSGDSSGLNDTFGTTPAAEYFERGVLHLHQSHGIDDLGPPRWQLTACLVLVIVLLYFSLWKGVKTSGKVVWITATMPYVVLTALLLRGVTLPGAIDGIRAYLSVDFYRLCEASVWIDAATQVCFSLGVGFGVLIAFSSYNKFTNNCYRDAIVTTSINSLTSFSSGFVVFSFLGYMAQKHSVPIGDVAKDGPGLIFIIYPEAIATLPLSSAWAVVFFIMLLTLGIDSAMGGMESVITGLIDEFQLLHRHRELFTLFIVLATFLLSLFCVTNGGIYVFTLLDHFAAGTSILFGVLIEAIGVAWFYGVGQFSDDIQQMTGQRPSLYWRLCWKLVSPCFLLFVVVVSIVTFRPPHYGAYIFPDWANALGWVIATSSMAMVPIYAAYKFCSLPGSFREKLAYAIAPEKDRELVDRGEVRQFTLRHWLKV
Summary of the method: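 Membranes from MDCK cells stably expressing hDAT, grown to confluency in DMEM with 10% FBS and Geneticin, harvested in PBS/0.53 mM EDTA, homogenized, pelleted at 43 000g. Membranes (30-70 µg protein) incubated 1 h at room temperature in 42 mM sodium phosphate, 320 mM sucrose, pH 7.4, with 2.0 nM [3H]WIN 35,428; competitor 10^-13 to 10^-5 M, 12 concentrations, triplicate; GF/B filtration; Ki.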

[3] = target: Sodium-dependent serotonin transporter (Homo sapiens, UniProt P31645); assay: In vitro inhibition of [3H]citalopram binding to human serotonin transporter expressed in human HEK293 cells
Sequence of Sodium-dependent serotonin transporter (P31645 whole entry): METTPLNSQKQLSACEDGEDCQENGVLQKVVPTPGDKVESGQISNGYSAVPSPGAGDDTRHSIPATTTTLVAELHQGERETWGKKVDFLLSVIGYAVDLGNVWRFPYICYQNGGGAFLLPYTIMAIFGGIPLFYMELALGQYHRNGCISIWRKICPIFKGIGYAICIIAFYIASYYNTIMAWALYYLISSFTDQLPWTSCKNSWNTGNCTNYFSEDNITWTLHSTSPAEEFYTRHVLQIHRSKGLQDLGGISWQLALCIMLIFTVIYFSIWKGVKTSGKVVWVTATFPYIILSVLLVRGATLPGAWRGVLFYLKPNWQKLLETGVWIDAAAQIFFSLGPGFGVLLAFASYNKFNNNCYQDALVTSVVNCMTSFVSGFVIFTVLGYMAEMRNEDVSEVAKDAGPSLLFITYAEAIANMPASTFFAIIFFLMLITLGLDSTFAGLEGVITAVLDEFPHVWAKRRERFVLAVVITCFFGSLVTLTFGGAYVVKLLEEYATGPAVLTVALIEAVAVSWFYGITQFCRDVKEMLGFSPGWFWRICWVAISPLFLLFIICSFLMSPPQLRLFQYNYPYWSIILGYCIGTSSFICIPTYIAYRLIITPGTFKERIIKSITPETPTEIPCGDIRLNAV
Summary of the method: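 Membranes from HEK-293 cells stably expressing hSERT, grown in DMEM with 10% FBS and Geneticin. 30-70 µg membrane protein incubated 2 h at room temperature with [3H]citalopram in 53 mM Tris, 126 mM NaCl, 5.3 mM KCl, pH 7.9. Competitor at 12 concentrations, 10^-13 to 10^-5 M, in triplicate. Filtration through PEI-soaked GF/B filters; Ki from competition curves, at least two separate assays.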

SMILES | Ki [1] | Ki [2] | Ki [3]
CCc1ccc(Sc2ccccc2CN(C)C)c(N)c1 | 370 nM | > 2000 nM | 0.49 nM
CCc1ccc(Sc2ccccc2CNC)c(N)c1 | 445 nM | > 1000 nM | 2.04 nM
C=Cc1ccc(Sc2ccccc2CN(C)C)c(N)c1 | 269 nM | 962 nM | 1.12 nM
CN(C)Cc1ccccc1Sc1ccc(CO)cc1N | 303 nM | > 1000 nM | 0.57 nM
CNC(=O)c1ccccc1Sc1ccccc1[N+](=O)[O-] | 37.5 nM | 969 nM | 83.4 nM
CN(C)Cc1ccccc1Sc1ccc(I)cc1N |  |  | 0.013 nM
CNCc1ccccc1Sc1ccc(CO)cc1N | 484 nM | > 1000 nM | 15.1 nM
CN(C)Cc1ccccc1Sc1ccc(CCCF)cc1N | 219 nM | > 5000 nM | 8.55 nM
CN(C)Cc1ccccc1Sc1ccc(CCCO)cc1N | 108 nM | > 5000 nM | 92.3 nM

Further compounds by falling Ki [3], results first:

Ki [1] | Ki [2] | Ki [3] | SMILES
194 nM | > 1000 nM | 50.6 nM | CN(C)Cc1ccccc1Sc1ccc(CCO)cc1N
> 5000 nM | > 5000 nM | 8.5 nM | CN(C)Cc1ccccc1Sc1ccc(CCF)cc1N
191 nM | 698 nM | 1.94 nM | CNC(=O)c1ccccc1Sc1ccc(C)cc1[N+](=O)[O-]
4.95 nM | 279 nM | 1.59 nM | CN(C)Cc1ccccc1Sc1ccccc1N
61 nM | 532 nM | 0.25 nM | Cc1ccc(Sc2ccccc2CN(C)C)c(N)c1
